How the values were obtained:
MV4-11 [1] = assay: Cytotoxicity against human MV4-11 cells assessed as reduction in cell viability incubated for 24 hrs by celltiter-glo assay; format: functional, cell-based; conditions: MV4-11, 24 h
Summary of the method: (§1)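 MV4;11 cells (WT or CASP1−/−), grown in RPMI 1640 with 10% FBS at 37 °C, 5% CO2, plated 2000 cells/well, dosed by pintool across 100 μM to 15.2 nM in three-fold steps for 24 h. Viability by CellTiter-Glo luminescence after 2 min shaking and 10 min at 25 °C. IC50 as mean ± SEM of three biological replicates.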

MV4-11 [2] = assay: Cytotoxicity against CASP1 knockout human MV4-11 cells assessed as reduction in cell viability at 0.015 to 100 uM incubated for 24 hrs by celltiter-glo assay; format: functional; conditions: dose 0.015-100 µM; summary of the method: as §1
MV4-11 [3] = assay: Cytotoxicity against human MV4-11 cells assessed as reduction in cell viability at 0.015 to 100 uM incubated for 24 hrs by celltiter-glo assay; format: functional; conditions: dose 0.015-100 µM; summary of the method: as §1

Structure (SMILES)	IC50 (MV4-11 [1]) [µM]	Activity (MV4-11 [2]) [%]	Activity (MV4-11 [3]) [%]
COC(=O)[C@@H]1CCCN1C(=O)[C@@H](O)[C@H](N)CCC(F)(F)F	> 100	100	68
CC(C)C[C@H](NC(=O)[C@@H]1CCCN1C(=O)[C@@H](O)[C@H](N)CC(C)C)C(=O)N(C)C	8.2	–	–
COC(=O)[C@@H]1CCCN1C(=O)[C@@H](O)[C@@H](N)c1cccs1	10	71	22
COC(=O)[C@@H]1CCCN1C(=O)[C@@H](O)[C@H](N)c1ccccc1	15	97	32
COC(=O)[C@@H]1C[C@H](F)CN1C(=O)[C@@H](O)[C@H](N)CC(C)C	61	94	32
CC(C)C[C@@H](N)[C@H](O)C(=O)N1CCC[C@H]1C(N)=O	17	96	35
COC(=O)[C@@H]1CCCN1C(=O)[C@@H](O)[C@H](N)Cc1ccccc1	> 100	97	73
CC(C)C[C@H](NC(=O)[C@@H]1CCCN1C(=O)[C@@H](O)[C@H](N)CC(C)C)C(=O)NC(C)(C)C	7.3	–	–
COC(=O)[C@@H]1CC2(CC2)CN1C(=O)[C@@H](O)[C@H](N)CC(C)C	8.1	101	43
CONC(=O)[C@H](CC(C)C)NC(=O)[C@@H]1CCCN1C(=O)[C@@H](O)[C@H](N)CC(C)C	> 100	–	–
CONC(=O)[C@@H]1CCCN1C(=O)[C@@H](O)[C@H](N)CC(C)C	> 100	103	95
CC(C)C[C@H](NC(=O)[C@@H]1CCCN1C(=O)[C@@H](O)[C@H](N)CC(C)C)C(=O)NCCc1ccc2ccccc2c1	0.43	–	–
COC(=O)[C@@H]1CCCN1C(=O)[C@@H](O)[C@H](N)C12CC3CC(CC(C3)C1)C2	> 100	98	83
COC(=O)[C@@H]1C[C@H](C)CN1C(=O)[C@@H](O)[C@H](N)CC(C)C	5.6	96	10
COC(=O)[C@@H]1CCCN1C(=O)[C@@H](O)[C@H](N)C(C)C	46	104	23
CC(C)C[C@H](NC(=O)[C@@H]1CCCN1C(=O)[C@@H](O)[C@H](N)CC(C)C)C(=O)N1CCC1	> 100	–	–
COC(=O)[C@@H]1CCCN1C(=O)[C@@H](O)[C@H](N)CC(C)(C)C	> 100	100	20
CC(C)C[C@H](NC(=O)[C@@H]1CCCN1C(=O)[C@@H](O)[C@H](N)CC(C)C)C(=O)NS(=O)(=O)N(C)C	> 100	–	–
COC(=O)[C@@H]1CCCN1C(=O)[C@@H](O)[C@H](N)CCCCO	> 100	92	87
CC(C)C[C@H](NC(=O)[C@@H]1CCCN1C(=O)[C@@H](O)[C@H](N)CC(C)C)C(N)=O	> 100	–	–
COC(=O)[C@@H]1CCCN1C(=O)[C@@H](O)[C@H](N)c1ccc2ccoc2c1	60	85	44
CC(C)C[C@H](NC(=O)[C@@H]1CCCN1C(=O)[C@@H](O)[C@H](N)CC(C)C)C(=O)NCCF	3	–	–
COC(=O)[C@@H]1CCCN1C(=O)[C@@H](O)[C@H](N)C1CC1	> 100	102	85
CC(C)C[C@@H](N)[C@H](O)C(=O)N1CCC[C@H]1c1nnn[nH]1	> 100	95	85
COC(=O)[C@@H]1CCCN1C(=O)[C@@H](O)[C@@H](N)c1ccco1	14	71	23
CC(C)CCNC(=O)[C@H](CC(C)C)NC(=O)[C@@H]1CCCN1C(=O)[C@@H](O)[C@H](N)CC(C)C	1	–	–
CC(C)C[C@H](NC(=O)[C@@H]1CCCN1C(=O)[C@@H](O)[C@H](N)CC(C)C)C(=O)NCCc1ccc(-c2ccccc2)cc1	0.65	–	–

From ChEMBL document CHEMBL5380787, “Optimized M24B Aminopeptidase Inhibitors for CARD8 Inflammasome Activation” (J Med Chem, 2023)
